Laboratory results reported in ChEMBL document CHEMBL1137074, “Novel N-arylpyrazolo[3,2-c]-based ligands for the glucocorticoid receptor: receptor binding and in vivo activity” (J Med Chem, 2004).

Tests used:
[1] = target: T1, Glucocorticoid receptor (Homo sapiens, UniProt P04150); assay: Ability to induce human IL-6 assay in A549 lung carcinoma cell line.; format: functional, cell-based
T1 sequence (P04150 whole entry): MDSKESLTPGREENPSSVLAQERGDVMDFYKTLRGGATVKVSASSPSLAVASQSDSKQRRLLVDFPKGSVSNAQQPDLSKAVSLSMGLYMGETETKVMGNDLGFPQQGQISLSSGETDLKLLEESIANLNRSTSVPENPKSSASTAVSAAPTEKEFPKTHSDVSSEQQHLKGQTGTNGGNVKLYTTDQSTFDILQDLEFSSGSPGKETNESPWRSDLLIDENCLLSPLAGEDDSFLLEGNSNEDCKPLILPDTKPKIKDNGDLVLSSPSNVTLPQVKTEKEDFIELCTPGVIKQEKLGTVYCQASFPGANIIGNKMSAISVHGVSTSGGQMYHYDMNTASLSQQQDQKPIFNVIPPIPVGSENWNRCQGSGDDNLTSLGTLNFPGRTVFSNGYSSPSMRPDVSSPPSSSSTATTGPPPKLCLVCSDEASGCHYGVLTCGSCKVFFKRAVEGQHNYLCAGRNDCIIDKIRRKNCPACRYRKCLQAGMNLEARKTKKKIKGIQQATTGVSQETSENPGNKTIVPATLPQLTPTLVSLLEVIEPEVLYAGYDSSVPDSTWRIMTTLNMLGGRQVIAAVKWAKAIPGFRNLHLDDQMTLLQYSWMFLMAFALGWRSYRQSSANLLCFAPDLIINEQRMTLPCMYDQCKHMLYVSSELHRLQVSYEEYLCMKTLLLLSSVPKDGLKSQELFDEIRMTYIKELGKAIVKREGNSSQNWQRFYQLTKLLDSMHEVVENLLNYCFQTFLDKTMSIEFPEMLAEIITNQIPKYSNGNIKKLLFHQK

[2] = target: T2, Androgen receptor (Homo sapiens, UniProt P10275); assay: Binding affinity for human androgen receptor
T2 sequence (P10275 whole entry): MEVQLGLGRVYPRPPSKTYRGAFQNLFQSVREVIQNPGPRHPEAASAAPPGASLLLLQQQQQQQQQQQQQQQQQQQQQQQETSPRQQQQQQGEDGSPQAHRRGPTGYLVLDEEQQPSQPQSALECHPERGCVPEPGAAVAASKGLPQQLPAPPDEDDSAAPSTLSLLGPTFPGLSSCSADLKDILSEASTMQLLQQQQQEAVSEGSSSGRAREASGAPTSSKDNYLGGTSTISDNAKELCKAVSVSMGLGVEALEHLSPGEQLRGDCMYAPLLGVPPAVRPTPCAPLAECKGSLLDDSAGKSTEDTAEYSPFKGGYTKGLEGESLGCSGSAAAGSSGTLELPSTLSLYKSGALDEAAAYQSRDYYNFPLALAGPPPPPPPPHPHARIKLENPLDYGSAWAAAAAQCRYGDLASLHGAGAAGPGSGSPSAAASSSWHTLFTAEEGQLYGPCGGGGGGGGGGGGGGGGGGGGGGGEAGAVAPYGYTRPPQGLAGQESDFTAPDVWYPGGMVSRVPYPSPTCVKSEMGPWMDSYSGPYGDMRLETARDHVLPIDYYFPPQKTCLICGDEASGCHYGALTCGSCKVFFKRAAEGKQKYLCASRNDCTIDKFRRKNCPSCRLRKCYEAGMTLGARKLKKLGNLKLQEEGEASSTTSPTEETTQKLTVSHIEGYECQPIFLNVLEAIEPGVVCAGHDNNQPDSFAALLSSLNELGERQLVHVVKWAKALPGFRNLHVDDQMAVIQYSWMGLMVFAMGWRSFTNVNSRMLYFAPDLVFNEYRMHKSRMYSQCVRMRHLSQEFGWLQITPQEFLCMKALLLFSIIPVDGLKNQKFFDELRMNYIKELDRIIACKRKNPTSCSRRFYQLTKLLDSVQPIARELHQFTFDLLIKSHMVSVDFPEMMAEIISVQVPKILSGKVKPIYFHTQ

[3] = target: T3, Estrogen receptor (Homo sapiens, UniProt P03372); assay: Binding affinity for human Estrogen receptor alpha
T3 sequence (P03372 whole entry): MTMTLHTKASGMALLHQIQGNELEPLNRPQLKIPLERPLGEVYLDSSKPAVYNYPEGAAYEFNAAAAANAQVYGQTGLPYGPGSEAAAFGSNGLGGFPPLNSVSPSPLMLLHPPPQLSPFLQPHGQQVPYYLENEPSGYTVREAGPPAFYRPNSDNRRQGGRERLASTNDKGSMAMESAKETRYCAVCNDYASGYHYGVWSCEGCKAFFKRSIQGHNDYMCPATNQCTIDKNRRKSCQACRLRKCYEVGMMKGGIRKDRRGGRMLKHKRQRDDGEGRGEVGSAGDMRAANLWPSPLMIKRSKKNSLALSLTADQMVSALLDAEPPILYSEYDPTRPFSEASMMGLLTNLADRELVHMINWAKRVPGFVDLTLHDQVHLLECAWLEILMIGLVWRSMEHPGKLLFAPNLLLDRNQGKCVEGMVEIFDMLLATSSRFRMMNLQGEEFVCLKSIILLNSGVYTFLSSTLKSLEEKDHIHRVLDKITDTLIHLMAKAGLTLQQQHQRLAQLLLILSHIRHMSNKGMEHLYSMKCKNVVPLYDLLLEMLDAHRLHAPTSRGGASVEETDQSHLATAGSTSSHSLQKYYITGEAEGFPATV

[4] = target: T1, Glucocorticoid receptor; assay: Binding affinity for human glucocorticoid receptor
[5] = target: T1, Glucocorticoid receptor; assay: Compound was tested for inhibitory activity towards human glucocorticoid receptor
[6] = target: T1, Glucocorticoid receptor; assay: Ability to induce human glutamine synthetase in skeletal muscle cells; format: cell-based
[7] = system: Mus musculus; assay: Ability to induce mouse macrophage IL-6 assay in peritoneal exudate cells harvested by […] from C57BI/6 mice.; format: functional, cell-based
How it was run: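 Thioglycolate-elicited peritoneal exudate cells from C57Bl/6 mice, harvested day 3 in PBS/heparin, washed and resuspended at 5.6×10^5 cells/mL in RPMI 1640 with 10% heat-inactivated FCS. Compound (typically 3 μM final) preincubated 1 h at 37 °C, 5% CO2, then LPS or TNF added, 24 h. Supernatant IL-6 read; duplicate wells, three experiments.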

[8] = target: T4, Progesterone receptor (Homo sapiens, UniProt P06401); assay: Binding affinity towards human progesterone receptor
T4 sequence (P06401 whole entry): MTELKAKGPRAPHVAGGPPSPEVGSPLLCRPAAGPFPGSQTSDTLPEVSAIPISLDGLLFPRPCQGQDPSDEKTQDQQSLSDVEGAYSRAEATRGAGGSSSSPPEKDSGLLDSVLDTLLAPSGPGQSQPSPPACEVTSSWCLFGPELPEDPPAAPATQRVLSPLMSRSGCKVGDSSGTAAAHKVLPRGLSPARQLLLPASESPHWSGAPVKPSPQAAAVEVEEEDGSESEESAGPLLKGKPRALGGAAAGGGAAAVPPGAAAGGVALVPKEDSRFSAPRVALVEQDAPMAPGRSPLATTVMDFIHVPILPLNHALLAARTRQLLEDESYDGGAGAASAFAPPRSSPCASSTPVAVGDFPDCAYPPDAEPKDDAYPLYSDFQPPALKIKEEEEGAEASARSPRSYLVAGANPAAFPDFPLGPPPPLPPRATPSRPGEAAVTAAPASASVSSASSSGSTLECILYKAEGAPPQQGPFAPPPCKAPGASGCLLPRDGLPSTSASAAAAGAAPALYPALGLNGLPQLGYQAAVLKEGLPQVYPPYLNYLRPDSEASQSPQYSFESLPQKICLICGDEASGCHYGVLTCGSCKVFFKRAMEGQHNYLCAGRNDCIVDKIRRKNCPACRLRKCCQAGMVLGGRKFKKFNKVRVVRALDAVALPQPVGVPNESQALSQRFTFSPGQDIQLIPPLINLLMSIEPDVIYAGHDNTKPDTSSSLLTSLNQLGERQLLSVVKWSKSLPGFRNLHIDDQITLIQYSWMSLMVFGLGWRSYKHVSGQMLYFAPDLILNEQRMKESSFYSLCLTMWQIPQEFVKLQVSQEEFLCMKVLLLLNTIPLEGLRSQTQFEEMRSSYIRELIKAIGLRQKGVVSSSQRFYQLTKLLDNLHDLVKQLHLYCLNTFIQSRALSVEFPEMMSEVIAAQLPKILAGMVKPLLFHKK
How it was run: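 Receptor homogenates from frozen cell pellets in ice-cold KPO4 buffer (10 mM KPO4, 20 mM molybdate, 1 mM EDTA, 5 mM DTT, protease inhibitors), spun 35 000g 1 h at 4 °C. MR: recombinant baculovirus-expressed rat receptor, 2 nM [3H]aldosterone; PR: T-47D cell protein, 5 nM [3H]progesterone.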

[9] = target: T1, Glucocorticoid receptor; assay: Glucocorticoid induced transactivation of human tyrosine amino transferase in HepG2 cells; format: functional, cell-based
[10] = target: Mineralocorticoid receptor (Rattus norvegicus) (UniProt P22199); assay: Binding affinity for rat mineralocorticoid receptor
Chain of Mineralocorticoid receptor (Rattus norvegicus) (P22199 whole entry, looked up): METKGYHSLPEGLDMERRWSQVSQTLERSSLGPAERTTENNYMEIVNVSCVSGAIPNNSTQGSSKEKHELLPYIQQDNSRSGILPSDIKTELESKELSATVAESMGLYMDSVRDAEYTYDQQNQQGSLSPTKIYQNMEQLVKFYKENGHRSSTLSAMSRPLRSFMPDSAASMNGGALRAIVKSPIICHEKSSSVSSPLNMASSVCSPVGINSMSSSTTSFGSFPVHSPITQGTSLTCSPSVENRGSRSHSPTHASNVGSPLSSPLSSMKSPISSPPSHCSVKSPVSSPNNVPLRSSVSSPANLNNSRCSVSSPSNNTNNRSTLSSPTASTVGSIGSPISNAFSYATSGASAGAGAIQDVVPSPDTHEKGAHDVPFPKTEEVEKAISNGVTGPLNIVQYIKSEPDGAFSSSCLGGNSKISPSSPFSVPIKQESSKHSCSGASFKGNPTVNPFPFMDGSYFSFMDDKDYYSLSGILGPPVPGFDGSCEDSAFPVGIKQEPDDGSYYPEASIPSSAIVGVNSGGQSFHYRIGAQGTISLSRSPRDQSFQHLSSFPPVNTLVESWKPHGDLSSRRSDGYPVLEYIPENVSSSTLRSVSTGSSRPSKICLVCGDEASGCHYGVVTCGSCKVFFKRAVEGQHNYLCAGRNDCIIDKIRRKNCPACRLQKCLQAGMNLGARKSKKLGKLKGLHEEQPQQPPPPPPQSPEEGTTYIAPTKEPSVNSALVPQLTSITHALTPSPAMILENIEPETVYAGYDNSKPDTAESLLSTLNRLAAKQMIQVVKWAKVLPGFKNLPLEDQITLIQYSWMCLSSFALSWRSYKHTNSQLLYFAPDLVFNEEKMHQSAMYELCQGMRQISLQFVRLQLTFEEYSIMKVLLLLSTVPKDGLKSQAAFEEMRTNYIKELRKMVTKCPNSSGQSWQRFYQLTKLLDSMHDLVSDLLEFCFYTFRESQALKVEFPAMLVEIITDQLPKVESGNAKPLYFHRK

Structure (SMILES) | EC50 [1] | IC50 [2] | IC50 [3] | IC50 [4] | IC50 [5] | EC50 [6] | EC50 [7] | IC50 [8] | EC50 [9] | IC50 [10]
C[C@]12Cc3cnn(-c4ccc(F)cc4)c3C=C1CCC[C@@H]2[C@](C)(O)c1ccc(F)cc1 | 2.2 nM | > 5000 nM | > 1000 nM | 2.5 nM | 2.5 nM | 130 nM | 1.4 nM | > 1000 nM | 57.2 nM | > 5000 nM
C=CCC[C@H](O)[C@H]1CCCC2=Cc3c(cnn3-c3ccc(F)cc3)C[C@@]21C | 4.4 nM | > 5000 nM | > 1000 nM | 4.2 nM | 1.1 nM |  | 5.7 nM | > 1000 nM | 256 nM | > 5000 nM
